Assay results as given in PubChem BioAssay AID1556 (The Scripps Research Institute Molecular Screening Center, 2009).
Hit rate of the full screen: of about 290,000 compounds, about 1,300 (0.45%) were called active. For the sample, actives were picked, then their nearest neighbours and some compounds at random. A number with no mark means an inactive call.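 How the source made its calls: active means inhibition above the mean plus 3 SD of all compounds in the same screening run (cut at about 4.5% in these data); inactive means the rest.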

system: metallo-beta-lactamase IMP-1 (Pseudomonas aeruginosa); test: inhibition of IMP-1 nitrocefin hydrolysis – biochemical, epi-absorbance readout, Pseudomonas aeruginosa enzyme, primary screen (AID 1556); conditions: purified IMP-1, nitrocefin hydrolysis, epi-absorbance fluorescence; at 5.6 µM; stronger effect = higher value;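 further: 0% = IMP-1 with DMSO and 100% = DMSO wells lacking enzyme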
Method in brief: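 System: purified IMP-1; amount: IMP-1 0.2 nM before substrate addition; compound: single dose, 5.6 µM; times: 25 °C, 15 min preincubation, 25 min reaction; signal: Epi-absorbance via hydrolysed-nitrocefin quenching of white-plate fluorescence, 480/530 nm, EDTA stop; benchmarks: DMSO with and without IMP-1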

Row | Structure (SMILES) | inhibition
1 | CC(NC(=O)COc1ccc(-c2ccccc2)cc1)C1CCCO1 (centres undefined) | -0.53%
2 | COc1ccc(NC(=O)CCC(=O)Nc2nnc(C3CCCCC3)s2)cc1 | -2.6%
3 | CCOC(=O)C1=C(c2ccc(OC)cc2)C(=O)c2ccccc2C1=O | -1.49%
4 | COc1cc(/C=C2/SC(=S)N(Cc3ccccc3)C2=O)cc(OC)c1O | 10% (active)
5 | O=C1CSC(=S)N1/N=C/c1ccc(O)c([N+](=O)[O-])c1 | 10.3% (active)
6 | CC1CC(C)CN(C(=O)CSc2ccsc2[N+](=O)[O-])C1 (centres undefined) | -2.57%
7 | CS(=O)(=O)c1sc2nc(-c3ccccc3)cc(-c3ccccc3)c2c1N | 5.43% (active)
8 | O=C(O)CN1C(=O)CC(Cc2ccccc2)C1=O (centres undefined) | 4.79% (active)
9 | COc1cccc(CSc2nc3nc(C)cc(C)n3n2)c1 | -1.34%
10 | COc1ccccc1N1CCN(S(=O)(=O)CCNC(=O)c2ccc(OC(C)C)cc2)CC1 | -1.73%
11 | Cc1cccc(NS(=O)(=O)c2ccc([N+](=O)[O-])cc2)n1 | -1.07%
12 | CNC(=S)NNC(=O)c1cccn(Cc2ccccc2)c1=O | -3.24%
13 | Cc1ccc(S(=O)(=O)N2CCN=C2SCc2c(F)cccc2Cl)cc1 | 0.72%
14 | CCn1cc(CN2CCC(n3nccc3NC(=O)CCCc3ccccc3)CC2)c(C)n1 | -2.27%
15 | CCOC(=O)c1c(C)[nH]c(C(=O)NCCN2CCOCC2)c1C | -0.4%
16 | CC1CCN(C(=O)CCNC(=O)c2ccccc2)CC1 | -1.09%
17 | Cc1ccc(-n2ncc3c2CC(C)(C)CC3NC(=O)CCc2cnn(C)c2)cc1 (centres undefined) | -2.72%
18 | CN(C)c1ccnc2sc(C(=O)c3ccccc3)c(N)c12 | -4.61%
19 | CCOC(=O)Nc1ccc2c(c1)N(C(=O)CCCl)c1ccccc1[S@]2=O | -1.86%
20 | O=C(N/N=C\c1cccnc1)c1cc(-c2ccccc2)nc2c(Cl)cccc12 | -3.33%
21 | COc1ccc2cc(-c3[nH]ncc3CNCCn3nc(C)cc3C)ccc2c1 | -2.54%
22 | Cc1cc(-c2ccc(C)c(S(=O)(=O)NC(C)Cc3ccco3)c2)on1 (centres undefined) | -1.25%
23 | Cc1ccc(C(=O)O)cc1-c1ccc(/C=C2\SC(=O)N(CC(=O)Nc3ccc4c(c3)OCO4)C2=O)o1 | 8.27% (active)

Row | Structure (SMILES) | inhibition
24 | Cc1cc(NC(=O)Nc2ccccc2[N+](=O)[O-])no1 | -1.98%
25 | CC(=O)NC1=NC(=O)CS1 | 12.7% (active)
26 | Clc1ccc(C2=CSC3=Nc4cccc5cccc(c45)N23)cc1 | 5.6% (active)
27 | O=[N+]([O-])c1ccc(N2CCN(c3ccc(F)cc3)CC2)cn1 | -0.39%
28 | COc1ccc(-n2c(=O)[nH]c3cc(C(=O)NCCc4ccc(OC)c(OC)c4)ccc3c2=O)c(OC)c1 | -0.95%
29 | CC(=O)c1ccc(N2CCN(C(=O)CCNC(=O)Cn3ccc4ccccc4c3=O)CC2)cc1 | -0.18%
30 | O=C(Nc1ccc(F)cc1)C(=O)c1cn(CC(=O)N2CCOCC2)c2ccccc12 | -5.04%
31 | Cc1cc(NC(=O)CSc2nnc(Nc3ccccc3F)s2)no1 | -0.94%
32 | Cn1cccc1/C=C1\SC(=O)N(CC(=O)Nc2ccc(F)cc2)C1=O | -1.78%
33 | CSc1ccc(S(=O)(=O)N2CCC(C(=O)NCc3ccncc3)CC2)cc1 | -1.8%
34 | O=C(NC1CCCC1)C(c1ccco1)N(C(=O)c1ccco1)c1ccc(F)cc1 (centres undefined) | -2.48%
35 | COc1ccc(OC)c(S(=O)(=O)N2CCCC(C(=O)NCCc3ccccc3)C2)c1 (centres undefined) | -0.65%
36 | CCCNC(=O)CSc1nc(Cc2ccccc2)nc2ccccc12 | -3.79%
37 | O=C(Cc1cccs1)Nc1cccc(-c2nc3ccccc3[nH]2)c1 | -5.9%
38 | COc1cccc(NC(=O)Cn2c3ccc(F)cc3c3nc4n(c(=O)c32)CCS4)c1 | 7.15% (active)
39 | O=S(=O)(Cc1cc(Cl)nc(-c2cccnc2)n1)c1ccccc1 | 0.12%
40 | O=C(c1cc(COc2cccc(C(F)(F)F)c2)on1)N1CCSCC1 | -1.37%
41 | O=C(Nc1ccccc1-c1nnn(CC(=O)N2CCCc3ccccc32)n1)c1cccc(Cl)c1 | -0.16%
42 | COc1ccc2c(c1)c1nc3n(c(=O)c1n2CC(=O)Nc1ccccc1)CCS3 | -0.04%
43 | Nc1ccc2nc3c(=O)[nH]c(=S)[nH]c3nc2c1 | 26.7% (active)
44 | CS(=O)(=O)N1CCN(C(=O)CSc2ccccc2)CC1 | -2.52%
45 | CC(C)N(C(=O)Cn1cc(S(=O)(=O)CC(=O)N2CCOCC2)c2ccccc21)C(C)C | 1.49%
46 | CCOc1cc(NC(=O)Nc2ccccc2)c(OCC)cc1NC(=O)CC | 1.47%

Row | Structure (SMILES) | inhibition
47 | Cc1occc1C(=O)NC1CCCN(Cc2ccc(CC(C)C)cc2)C1 (centres undefined) | -3.33%
48 | NS(=O)(=O)c1ccc(NC(=O)COC(=O)c2cc3ccccc3oc2=O)cc1 | -1.27%
49 | COc1ccc(S(=O)(=O)N2CCOC2CNC(=O)C(=O)NCc2ccncc2)cc1C (centres undefined) | -3.35%
50 | O=C(O)c1c(NC(=O)N2CCCC2)sc2c1CCCC2 | -2.5%
51 | CCCCCCC(=O)Nc1nc(C)c(-c2csc(Nc3cccc(OC)c3)n2)s1 | 9.14% (active)
52 | COc1ccc(C(=O)/C=C/Nc2ccccn2)cc1 | 5.05% (active)
53 | Cc1ccccc1CNC(=O)CCC(=O)N1Cc2ccccc2Oc2ncccc21 | -3.43%
54 | Cc1ccccc1NC(=O)CN1C(=O)N/C(=C\c2cccn2-c2cccc(C(=O)O)c2)C1=O | -2.07%
55 | COc1cc(OC)cc(-c2cc3nc(C4CCN(C(=O)OC(C)(C)C)CC4)cc(=O)n3[nH]2)c1 | -4.79%
56 | O=C(NN1C(=O)C2C3C=CC(O3)C2C1=O)c1ccccc1 (centres undefined) | -2.31%
57 | CCN(c1ccccc1)S(=O)(=O)c1cc2c(cc1C)n(C)c(=O)c(=O)n2C | -1.34%
58 | O=C(Nc1ccc(-c2cscn2)cc1)C1CCCN(Cc2ccc(CO)o2)C1 (centres undefined) | -1.8%
59 | Cc1cccc2cc(CN(Cc3nnnn3Cc3ccccc3)C3CCCC3)c(=O)[nH]c12 | -0.68%
60 | CCOC(=O)CCCNC(=O)COC(=O)/C=C/c1ccc2c(c1)OCO2 | -0.37%
61 | CC(C)(O)C#Cc1ccc(CN2CCC(CO)(CCc3ccccc3)CC2)cc1 | -0.34%
62 | COc1ccc(Cl)cc1S(=O)(=O)Nc1cccc(C(=O)O)c1 | -2.2%
63 | CCn1c(SCC(=O)Nc2ccc(C)cc2)nc2nc3c(cc2c1=O)CCCC3 | -2.99%
64 | COC(=O)c1cc(C(=O)NC(C)C2CC3CCC2C3)cc([N+](=O)[O-])c1 (centres undefined) | -3.23%
65 | COc1ccc2c(CC(=O)Nc3nnc(C4CC4)s3)coc2c1 | 68.4% (active)
66 | COCCOC(=O)C1=C(C)NC(=O)NC1c1ccc(Cl)cc1 (centres undefined) | -2.42%
67 | N#Cc1ccc(-c2nc3cc(C#N)c(C#N)cc3nc2-c2ccccc2)cc1C#N | -3.53%
68 | COc1ccc(CNC(=O)C(=O)NCC2OCCN2C(=O)c2ccc(OC)cc2)cc1 (centres undefined) | -0.68%
69 | CCn1c(=S)sc2c(=O)n(CC(=O)Nc3ccc(OC)cc3)c(C)nc21 | -1.8%

Row | Structure (SMILES) | inhibition
70 | O=c1[nH]c2c(c(=O)n1Cc1ccccc1)CCC2 | -1.53%
71 | O=C(NCc1cccc(Cl)c1)C1CCN(c2nnc(N3CCCC3=O)s2)CC1 | -2.2%
72 | COc1cccc(OCC(=O)NNC(=O)c2cnccn2)c1 | -3%
73 | O=C(NCCCn1ccnc1)C(=O)NCC1OCCN1S(=O)(=O)c1cc(F)ccc1F (centres undefined) | 5.52% (active)
74 | Cc1nn(-c2cc(Cl)ccc2N)c(=O)c2ccccc12 | -2.53%
75 | Cc1cccc(C2=N/C(=C/c3cccs3)C(=O)O2)c1 | -0.41%
76 | Cc1c(CN2CCC(n3nccc3NC(=O)CCc3ccccc3)CC2)cnn1C | 40.5% (active)
77 | Cc1ccc(Nc2nnc(SCC(=O)c3cc4ccccc4o3)s2)cc1C | -0.86%
78 | Cc1ccc(CNC(=O)C(=O)c2cn(CC(=O)N3CCOCC3)c3ccccc23)cc1 | -2.82%
79 | COc1cc(Br)cc(/C=N/c2ncn[nH]2)c1O | 7.88% (active)
80 | N#CC1=C(N)Oc2c(sc3ccccc23)C1c1ccco1 (centres undefined) | 5.37% (active)
81 | CN(C)/N=C/c1cc(Cl)cc([N+](=O)[O-])c1O | 4.62% (active)
82 | CCc1ccc(OCC(=O)NCC(c2ccc(Cl)cc2)N2CCCCC2)cc1 (centres undefined) | -1.02%
83 | COc1ccc(C(=O)NN2C(=O)C3C(c4ccccc4)C=CC(c4ccccc4)C3C2=O)cc1 (centres undefined) | 53.9% (active)
84 | Cc1ccnc(NC(=O)c2ccco2)n1 | 29.4% (active)
85 | CC(C)(C)OC(=O)NCCCCCC(=O)N/N=C/c1coc2ccccc2c1=O | -0.81%
86 | Cc1cccc(OCC(=O)Nc2ccc(C(=O)O)cc2NC(=O)COc2cccc(C)c2)c1 | -0.18%
87 | O=C(/C=C/c1ccco1)Nc1cccc(-c2nc3ccccc3[nH]2)c1 | -2.53%
88 | CCCCC(=O)Nc1nc(C)c(-c2csc(Nc3ccc(Cl)cc3)n2)s1 | 0.37%
89 | CCOC(=O)C1=C(c2ccccc2)NC(=O)NC1c1cc(OC)c(OC)cc1OC (centres undefined) | -2.08%
